Source: paper PMC7321800 (Journal of immunology (Baltimore, Md. : 1950), 2020)
In brackets after ≈: the same amount, converted by molar mass. Several values for one entry are separate records, joined by “and”; a condition that tells them apart may be missing. Equal values may be shown once. Entries after “also recorded” stand apart in the source; their conditions may differ. Read-outs that look alike come from different tables or passages of the source.

What was measured:
N. gonorrhoeae F62 ΔlgtD [1] = experiment: Serum bactericidal assay with pooled normal human serum; assay type: cell-based, Neisseria gonorrhoeae; details: CMP-NulO added 15 min before or 15 min after CMP-Neu5Ac; 3.3% and 10% NHS
[2] = biological target: T1, N. gonorrhoeae LOS sialyltransferase (Lst) (Neisseria gonorrhoeae, UniProt P72074); experiment: Utilization of CMP-NulO as substrate by LOS sialyltransferase; assay type: biochemical; details: transfer of NulO to LNnT LOS
T1 sequence (P72074 whole entry): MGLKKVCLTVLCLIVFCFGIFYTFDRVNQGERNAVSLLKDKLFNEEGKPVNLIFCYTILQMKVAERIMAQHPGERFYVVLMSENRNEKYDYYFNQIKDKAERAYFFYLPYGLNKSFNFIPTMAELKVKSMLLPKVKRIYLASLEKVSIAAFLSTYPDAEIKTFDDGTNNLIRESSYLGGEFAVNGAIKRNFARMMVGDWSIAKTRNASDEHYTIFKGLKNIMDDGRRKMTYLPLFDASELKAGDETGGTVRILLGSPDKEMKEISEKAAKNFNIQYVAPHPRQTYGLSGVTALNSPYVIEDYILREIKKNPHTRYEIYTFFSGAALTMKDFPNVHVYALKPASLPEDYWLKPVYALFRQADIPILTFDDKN

N. gonorrhoeae H041 [3] = experiment: Mouse vaginal colonization model, wild-type BALB/c mice; assay type: in vivo; details: strain H041; for Efficacy in clearing gonococcal colonization: 10 µg intravaginally daily, wild-type BALB/c mice; for First day with significantly lower CFU counts than saline control: 10 µg/d intravaginally, two-way ANOVA, Dunnett
N. gonorrhoeae [4] = experiment: Mouse vaginal colonization model, Cmah−/− mice; assay type: in vivo
[5] = test system: N. gonorrhoeae strain H041; experiment: Mouse vaginal colonization model, human FH/C4BP transgenic mice; assay type: in vivo
How it was run: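 Premarin-treated human FH/C4BP transgenic BALB/c mice, 6-8 weeks old and in diestrus, were infected intravaginally with strain H041 (n=6/group). Test compound was given intravaginally once daily, starting 2 h before infection; the 10 µg dose was given as 1 mg/ml in sterile H2O. Saline was the vehicle control. Bacterial burden was followed over time, and areas under the curve were compared by nonparametric rank sum test.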

[6] = Stability of CMP-NulOs in solution; assay type: physicochemical
N. gonorrhoeae H041 [7] = details: intravaginal administration; cited from earlier work
N. gonorrhoeae F62 ΔlgtD [8] = experiment: Silver-stained SDS-PAGE of LOS; assay type: cell-based, Neisseria gonorrhoeae; details: media containing CMP-NulO 100 µg/ml
How it was run: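 F62 ΔlgtD was grown in liquid media with or without test compound. Protease K-treated (100 µg/ml) lysates were run on 16.5% Tris-Tricine gels with Tris-Tricine cathode buffer, and LOS was silver-stained. Slower LOS mobility than bacteria grown without test compound was taken to indicate NulO addition.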

[9] = biological target: T1, N. gonorrhoeae LOS sialyltransferase (Lst); details: tested as CMP salts; cited from earlier work
[10] = test system: FH purified from human plasma; experiment: Factor H binding to bacteria by flow cytometry; details: for FH binding (fluorescence) relative to that seen with Neu5Ac substituted LOS / Decrease in FH binding fluorescence relative to Neu5Ac: NulO capped LNnT LOS
[11] = test system: FH purified from human plasma; details: compared with Neu5Ac; cited from earlier work
N. gonorrhoeae F62 ΔlgtD [12] = details: bacteria fed with the CMP salts; cited from earlier work
N. gonorrhoeae [13] = details: cited from earlier work; for Eradication of oropharyngeal infection: men who have sex with men and commercial sex workers
N. gonorrhoeae [14] = details: cited from earlier work
[15] = F62 ΔlgtD grown with the CMP-NulO

[N-]=[N+]=N[C@@H](C1O[C@](OP(=O)(O)OC[C@H]2O[C@@H](n3ccc(N)nc3=O)C(O)C2O)(C(=O)O)CC(O)[C@H]1O)[C@H](O)CO (stereo partly drawn) [CMP-Kdn7N3]
Prevention of Neu5Ac-mediated serum resistance (N. gonorrhoeae F62 ΔlgtD [1]): ineffective in preventing CMP-Neu5Ac-mediated serum resistance | Substrate for Lst [2]: served as substrates for Lst

Nc1ccn([C@@H]2O[C@H](COP(=O)(O)O[C@@]3(C(=O)O)C[C@H](O)[C@@H](O)[C@H]([C@H](O)[C@H](O)CO)O3)[C@@H](O)[C@H]2O)c(=O)n1 [CMP-Kdn, CMP-ketodeoxynonulosonate]
Prevention of Neu5Ac-mediated serum resistance (N. gonorrhoeae F62 ΔlgtD [1]): effectively prevented Neu5Ac-mediated serum resistance only when added first | Substrate for Lst [2]: served as substrates for Lst | Efficacy in clearing gonococcal colonization (N. gonorrhoeae H041 [3]): equally efficacious; also recorded: as efficacious as CMP-Leg5,7Ac2 | First day with significantly lower CFU counts than saline control (N. gonorrhoeae H041 [3]): 2 days

CC(=O)N[C@@H]([C@@H]1O[C@](OP(=O)(O)OC[C@H]2O[C@@H](n3ccc(N)nc3=O)[C@H](O)[C@@H]2O)(C(=O)O)C[C@H](O)[C@H]1NC(C)=O)[C@@H](C)O [CMP-Leg5,7Ac2]
Prevention of Neu5Ac-mediated serum resistance (N. gonorrhoeae F62 ΔlgtD [1]): blocked CMP-Neu5Ac-mediated serum resistance when added after CMP-Neu5Ac | Efficacy in clearing gonococcal colonization (N. gonorrhoeae H041 [3]): equally efficacious | First day with significantly lower CFU counts than saline control (N. gonorrhoeae H041 [3]): 1 days | AUC (log10 CFU) (N. gonorrhoeae [4]; strain 398078, 10 µg daily): zero | Detection of bacteria in treated animals on day 1 (N. gonorrhoeae [4]; strain 398078, swabs taken 24 h after infection, 10 µg daily): unable to detect | Efficacy (rate of clearance and bacterial burden compared to saline) (N. gonorrhoeae [4]; strains F62 ΔlgtD and H041, 10 µg daily intravaginally): effective against both strains | Efficacy ([5]; 1 µg/day intravaginally): ineffective | Efficacy ([5]; 5 µg/day intravaginally): progressively increasing efficacy; also recorded: cleared infection significantly faster | Efficacy ([5]; 10 µg/day intravaginally): progressively increasing efficacy; also recorded: cleared infection significantly faster | Percentage of intact CMP-NulO relative to t0 ([6]; 6 weeks at 4 °C, pH 7): Greater than 90% | Percentage of intact CMP-NulO relative to t0 ([6]; 1 h, pH 4 (data not shown)): greater than 50% | Percentage of intact CMP-NulO relative to t0 ([6]; 4 h, pH 4, 37 °C): 4% | Percentage of intact CMP-NulO relative to t0 ([6]; 24 h at 37 °C, pH 5): about 54% | Percentage of intact CMP-NulO relative to t0 ([6]; 3 days at 20 °C, pH 7): Greater than 90% | Relative stability over all test conditions ([6]; descending order: CMP-Leg5,7Ac2, CMP-Neu5Ac9N3, CMP-Neu5Ac, CMP-Kdn, pH 4-7, 4-37 °C): most stable | Duration and burden of vaginal colonization of multidrug-resistant N. gonorrhoeae in mice (N. gonorrhoeae H041 [7]): decreased the duration and reduced the burden of vaginal colonization

CC(=O)NC1C(OC(C)=O)CC(OP(=O)(O)OCC2OC(n3ccc(N)nc3=O)C(O)C2O)(C(=O)O)OC1C(O)C(O)CO (stereo not drawn) [CMP-Neu4,5Ac2]
Migration of LOS on silver-stained 16.5% Tricine gel (N. gonorrhoeae F62 ΔlgtD [8]): no change in migration of LOS

CC(=O)N[C@H]1[C@H]([C@H](O)[C@H](O)COC(C)=O)O[C@@](OP(=O)(O)OC[C@H]2O[C@@H](n3ccc(N)nc3=O)[C@H](O)[C@@H]2O)(C(=O)O)C[C@@H]1O [CMP-Neu5,9Ac2]
Prevention of Neu5Ac-mediated serum resistance (N. gonorrhoeae F62 ΔlgtD [1]): rendered F62 ΔlgtD susceptible to 10% NHS, but not 3.3% NHS | Efficacy in clearing gonococcal colonization (N. gonorrhoeae H041 [3]): ineffective

CC(=O)N[C@H]1[C@H]([C@H](O)[C@H](O)CN=[N+]=[N-])OC(OP(=O)(O)OC[C@H]2O[C@@H](n3ccc(N)nc3=O)[C@H](O)[C@@H]2O)(C(=O)O)C[C@@H]1O (stereo partly drawn) [CMP-Neu5Ac9N3]
Efficacy in clearing gonococcal colonization (N. gonorrhoeae H041 [3]): equally efficacious; also recorded: as efficacious as CMP-Leg5,7Ac2 | First day with significantly lower CFU counts than saline control (N. gonorrhoeae H041 [3]): 2 days

CC(=O)N[C@H]([C@@H]1O[C@](OP(=O)(O)OC[C@H]2O[C@@H](n3ccc(N)nc3=O)[C@H](O)[C@@H]2O)(C(=O)O)C[C@H](O)[C@@H]1NC(C)=O)[C@H](C)O [CMP-Pse5,7Ac2]
Utilization by Lst [9]: not utilized by Lst

[N-]=[N+]=N[C@@H]([C@H](O)[C@H](O)[C@@H](O)CC(=O)C(=O)O)[C@H](O)CO [Kdn7N3, 3,7-dideoxy-7-azido-D-glycero-D-galacto-nonulosonic acid]
FH binding (fluorescence) relative to that seen with Neu5Ac substituted LOS [10, 15]: ~ 60% and ~ 62%

O=C(O)C(=O)C[C@H](O)[C@@H](O)[C@@H](O)[C@H](O)[C@H](O)CO [Kdn, 3-deoxy-D-glycero-D-galacto-nonulosonic acid]
FH binding (fluorescence) relative to that seen with Neu5Ac substituted LOS [10, 15]: ~ 60% and ~ 62% | Decrease in FH binding fluorescence relative to Neu5Ac [10]: ~ 40%

CC(=O)N[C@@H]([C@@H]1O[C@](O)(C(=O)O)C[C@H](O)[C@H]1NC(C)=O)[C@@H](C)O [Leg5,7Ac2]
FH binding compared with unsialylated bacteria ([10]; F62 ΔlgtD grown with the CMP-NulO, NulO substituted LOS): did not bind FH above levels seen with unsialylated bacteria | FH binding to gonococci with NulO capped LNnT LOS [11]: lack of detectable FH binding | Effect of NulO incorporation into LOS on bacterial resistance to complement (N. gonorrhoeae F62 ΔlgtD [12]): did not enhance bacterial resistance to complement | Utilization by Lst [9]: utilized by Lst

CC(=O)N[C@H]1[C@H]([C@H](O)[C@H](O)COC(C)=O)OC(O)(C(=O)O)C[C@@H]1O (stereo partly drawn) [Neu5,9Ac2]
FH binding (fluorescence) relative to that seen with Neu5Ac substituted LOS [10, 15]: ~ 30% | Decrease in FH binding fluorescence relative to Neu5Ac [10]: ~ 70%

CC(=O)N[C@H]1[C@H]([C@H](O)[C@H](O)CN=[N+]=[N-])OC(O)(C(=O)O)C[C@@H]1O (stereo partly drawn) [Neu5Ac9N3]
FH binding to gonococci with NulO capped LNnT LOS [11]: lack of detectable FH binding | Effect of NulO incorporation into LOS on bacterial resistance to complement (N. gonorrhoeae F62 ΔlgtD [12]): did not enhance bacterial resistance to complement | Utilization by Lst [9]: utilized by Lst

CO[C@H](CO)[C@@H](O)[C@@H]1OC(O)(C(=O)O)C[C@H](O)[C@H]1NC(=O)CO (stereo partly drawn) [Neu5Gc8Me, reference compound]
FH binding to gonococci with NulO capped LNnT LOS [11]: lack of detectable FH binding | Utilization by Lst [9]: utilized by Lst

O=C(CO)N[C@H]1[C@H]([C@H](O)[C@H](O)CO)OC(O)(C(=O)O)C[C@@H]1O (stereo partly drawn) [Neu5Gc, reference compound]
FH binding to gonococci with NulO capped LNnT LOS [11]: no impact | Utilization by Lst [9]: utilized by Lst

CC[C@H]1OC(=O)[C@@](C)(F)C(=O)[C@H](C)[C@@H](O[C@@H]2O[C@H](C)C[C@H](N(C)C)[C@H]2O)[C@](C)(OC)C[C@@H](C)C(=O)[C@H](C)[C@H]2N(CCCCn3cc(-c4cccc(N)c4)nn3)C(=O)O[C@]12C [Solithromycin, solithromycin]
Non-inferiority versus ceftriaxone plus azithromycin (N. gonorrhoeae [13]; phase III trial): failed to meet non-inferiority criteria

C[C@@H]1CN2c3c(cc4c(N5C(=O)OC[C@@H]5C)noc4c3F)CC3(C(=O)NC(=O)NC3=O)[C@H]2[C@H](C)O1 [Zoliflodacin, zoliflodacin]
Treatment of uncomplicated urogenital infections (N. gonorrhoeae [13]): appear promising | Eradication of oropharyngeal infection (N. gonorrhoeae [13]): failures to eradicate oropharyngeal infection

C=CC1=C(C(=O)O)N2C(=O)[C@@H](NC(=O)/C(=N\OCC(=O)O)c3csc(N)n3)[C@H]2SC1 [cefixime]
MIC (N. gonorrhoeae [14]; strain SD-1): 0.125 µg/mL (≈ 0.276 µM)

CO/N=C(\C(=O)N[C@@H]1C(=O)N2C(C(=O)O)=C(CSc3nc(=O)c(=O)[nH]n3C)CS[C@H]12)c1csc(N)n1 [ceftriaxone]
MIC (N. gonorrhoeae [14]; strain CTX-r Spain): > 2 µg/mL | MIC (N. gonorrhoeae [14]; strain H041 (WHO X)): 2 to 4 µg/mL | MIC (N. gonorrhoeae [14]; strain SD-1): 0.094 µg/mL (≈ 0.169 µM) | MIC (N. gonorrhoeae [14]; strain UMNJ60_06UM (NJ-60)): 0.38 µg/mL (≈ 0.685 µM)

O=c1ccc2ncc(=O)n3c2n1C[C@H]3CN1CCC(NCc2cc3c(cn2)OCCC3)CC1 [gepotidacin]
Treatment of uncomplicated urogenital infections (N. gonorrhoeae [13]): appear promising | Eradication of oropharyngeal infection (N. gonorrhoeae [13]): failures to eradicate oropharyngeal infection
